Results from ChEMBL document CHEMBL1135828, “Syntheses and antitumor targeting G1 phase of the cell cycle of benzoyldihydroisoquinolines and related 1-substituted isoquinolines” (J Med Chem, 2002).

test system: L1210 (1565); experiment: Percent inhibition against cells in G 1 phase by the compound at the dose 25 uM; format: functional; details: Mus musculus

Row | Compound | inhibition at 25 µM [%]
1 | COc1cc2c(cc1OCc1ccccc1)CCN=C2C(=O)c1cccc(S(=O)(=O)c2ccc(C)cc2)c1 | 70
2 | COc1cc2c(cc1OCC(C)C)CCN=C2C(=O)c1ccccc1 | 63
3 | COc1cc2c(cc1OCC=C(C)C)CCN=C2C(=O)c1ccccc1 | 65

test system: L1210 (1565); experiment: Inhibitory activity against L 1210 cell proliferation; format: functional, cell-based; details: Mus musculus
Procedure, shortened: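 L1210 murine leukemia cells grown in RPMI 1640 with 10% fetal calf serum, 2 mM L-glutamine, penicillin/streptomycin and 10 mM Hepes (pH 7.4). Cells exposed to graded drug concentrations for 48 h. Microculture tetrazolium assay read-out; IC50 is the concentration reducing optical density by 50% relative to untreated controls.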

Row | Compound | IC50 [µM]
4 | CCCCCOc1cc2c(cc1OC)CCN=C2C(=O)c1ccccc1 | 3.7
5 | COc1cc2ccnc(C(=O)c3ccccc3)c2cc1O | > 10
6 | C[N+]1=C(C(=O)c2ccccc2)c2ccc(OCc3ccccc3)cc2CC1 | 9.8
7 | CCCCCOc1cc2ccnc(C(=O)c3ccccc3)c2cc1OC | > 10
8 | CCCCCOc1ccc2c(c1)CCN=C2C(=O)c1ccccc1 | 1
9 | COc1cc2c(cc1O)C(C(=O)c1ccccc1)=NCC2 | > 10
10 | COc1cc2c(C(=O)c3ccccc3)nccc2cc1OCc1ccccc1 | > 10
11 | COc1ccc(C(=O)C2=[N+](C)CCc3cc(OCc4ccccc4)c(OC)cc32)cc1OC | > 10
12 | CCCCCOc1cc2c(cc1OC)C(C(=O)c1ccccc1)=NCC2 | 4.5
13 | O=C(C1=NCCc2cc(OCc3ccccc3)ccc21)c1ccccc1 | 6.5
14 | CC(C)COc1ccc2c(c1)CCN=C2C(=O)c1ccccc1 | 11.9
15 | CCCCCOc1cc2c(cc1OC)C(C)=NCC2 | 7.7
16 | COc1cc2c(cc1O)CCN=C2c1ccccc1 | > 10
17 | COc1cc2ccnc(C(=O)c3ccccc3)c2cc1OCc1ccccc1 | > 10
18 | COc1cc2c(C(=O)c3ccccc3O)nccc2cc1OCc1ccccc1 | > 10
19 | CCCCC1=NCCc2cc(OCc3ccccc3)c(OC)cc21 | > 10
20 | CC(C)=CCOc1ccc2c(c1)CCN=C2C(=O)c1ccccc1 | 3.8
21 | C/C=C/COc1ccc2c(c1)CCN=C2C(=O)c1ccccc1 | > 10
22 | COc1cc2c(C(=O)c3cccc(O)c3)nccc2cc1OCc1ccccc1 | 11.6
23 | COc1cc2c(cc1O)CCN=C2C(=O)c1ccccc1 | > 10
24 | COc1cc2c(C(=O)c3ccccc3)nccc2cc1O | > 10
25 | COc1cc2c(cc1OCc1ccccc1)CCN=C2C(=O)c1ccccc1OS(=O)(=O)c1ccc(C)cc1 | > 10
26 | COc1ccc(COc2cc3ccnc(C(=O)c4ccccc4)c3cc2OC)cc1 | > 10
27 | CCCCC1=NCCc2cc(OCc3ccccc3)ccc21 | > 10
28 | c1ccc(COc2ccc3c(c2)CCN=C3c2ccccc2)cc1 | > 10

Continued, values first:

Row | IC50 [µM] | Compound
29 | > 10 | COc1cc2c(cc1OCc1ccccc1)CCN=C2C(=O)c1ccccc1OC
30 | 11.5 | COc1cc2c(C(=O)c3ccc(O)cc3)nccc2cc1OCc1ccccc1
31 | 5.3 | COc1cc2c(cc1OCc1ccccc1)CCN=C2C(=O)c1cccc(O)c1
32 | > 10 | COc1ccc(C(=O)C2=NCCc3cc(OCc4ccccc4)ccc32)cc1
33 | 3.6 | COc1cc2c(cc1OCc1ccccc1)C(C(=O)c1ccccc1)=NCC2
34 | 4.1 | COc1cc2c(cc1OCc1ccccc1)CCN=C2C(=O)c1ccccc1
35 | 4.1 | COc1cc2c(cc1OCc1ccccc1)CCN=C2C(=O)c1cccc(S(=O)(=O)c2ccc(C)cc2)c1
36 | 13.1 | C/C=C/COc1cc2c(cc1OC)C(C(=O)c1ccccc1)=NCC2
37 | > 10 | COc1cc2c(cc1OCc1ccccc1)CCN=C2c1ccccc1
38 | 4.7 | COc1cc2c(cc1OCc1ccccc1)CCN=C2C(=O)c1cccc(OC(C)=O)c1
39 | > 10 | COc1cc2c(cc1OCc1ccccc1)CCN=C2C(=O)c1ccccc1O
40 | 6.1 | COc1cc2c(cc1OCC(C)C)CCN=C2C(=O)c1ccccc1
41 | 13 | COc1ccc(C(=O)C2=NCCc3cc(OCc4ccccc4)c(OC)cc32)cc1OC
42 | 1.4 | COc1cccc(C(=O)C2=NCCc3cc(OCc4ccccc4)ccc32)c1
43 | > 10 | COc1cc2c(cc1OCc1ccccc1)CCN=C2c1ccccc1O
44 | > 10 | COc1ccc(C(=O)C2=NCCc3cc(OCc4ccccc4)ccc32)cc1OC
45 | 9.4 | COc1cc2c(cc1OCC=C(C)C)CCN=C2C(=O)c1ccccc1
46 | > 10 | COc1cc2c(cc1OCc1ccccc1)CCN=C2C(=O)c1ccc(O)cc1
47 | 12.3 | COc1ccccc1C(=O)C1=NCCc2cc(OCc3ccccc3)ccc21
48 | 11.9 | CCOc1cc2c(cc1OC)C(C(=O)c1ccccc1)=NCC2
49 | > 10 | COc1cc2c(cc1OCc1ccccc1)CCN=C2C(=O)c1ccc(OS(=O)(=O)c2ccc(C)cc2)cc1
50 | 2.5 | COc1cccc(C(=O)C2=NCCc3cc(OCc4ccccc4)c(OC)cc32)c1
51 | 11.1 | COc1ccc(COc2cc3c(cc2OC)C(C(=O)c2ccccc2)=NCC3)cc1

test system: L1210 (1565); experiment: Percent inhibition against cells in G 1 phase by the compound at the dose 5 uM; format: functional; details: Mus musculus

Row | Compound | inhibition at 5 µM [%]
52 | CCCCCOc1cc2c(cc1OC)CCN=C2C(=O)c1ccccc1 | 63
53 | CCCCCOc1ccc2c(c1)CCN=C2C(=O)c1ccccc1 | 63
54 | COc1cc2c(cc1OCc1ccccc1)CCN=C2C(=O)c1cccc(O)c1 | 67

test system: L1210 (1565); experiment: Percent inhibition against cells in G 1 phase by the compound; format: functional, Mus musculus; details: not given

Row | Compound | Inhibition [%]
55 | CCCCCOc1cc2c(cc1OC)C(C)=NCC2 | 72

test system: L1210 (1565); experiment: Percent inhibition against cells in G 1 phase by the compound at the dose 10 uM; format: functional; details: Mus musculus

Row | Compound | inhibition at 10 µM [%]
56 | COc1cc2c(cc1OCc1ccccc1)CCN=C2C(=O)c1ccccc1 | 85
57 | O=C(C1=NCCc2cc(OCc3ccccc3)ccc21)c1ccccc1 | 54
